The source made the active and inactive calls. The rule behind the calls is not given here.
The compounds below were run against T1, Toll-like receptor 7 (Homo sapiens) (UniProt Q9NYK1) (assay: Inhibition of human TLR7 expressed in HEK293 cells assessed as decrease in R848-induced NF-kappaB activation-mediated SEAP production at 40 uM after 24 hrs by Quanti-blue-based assay relative to control).
T1 sequence (whole entry): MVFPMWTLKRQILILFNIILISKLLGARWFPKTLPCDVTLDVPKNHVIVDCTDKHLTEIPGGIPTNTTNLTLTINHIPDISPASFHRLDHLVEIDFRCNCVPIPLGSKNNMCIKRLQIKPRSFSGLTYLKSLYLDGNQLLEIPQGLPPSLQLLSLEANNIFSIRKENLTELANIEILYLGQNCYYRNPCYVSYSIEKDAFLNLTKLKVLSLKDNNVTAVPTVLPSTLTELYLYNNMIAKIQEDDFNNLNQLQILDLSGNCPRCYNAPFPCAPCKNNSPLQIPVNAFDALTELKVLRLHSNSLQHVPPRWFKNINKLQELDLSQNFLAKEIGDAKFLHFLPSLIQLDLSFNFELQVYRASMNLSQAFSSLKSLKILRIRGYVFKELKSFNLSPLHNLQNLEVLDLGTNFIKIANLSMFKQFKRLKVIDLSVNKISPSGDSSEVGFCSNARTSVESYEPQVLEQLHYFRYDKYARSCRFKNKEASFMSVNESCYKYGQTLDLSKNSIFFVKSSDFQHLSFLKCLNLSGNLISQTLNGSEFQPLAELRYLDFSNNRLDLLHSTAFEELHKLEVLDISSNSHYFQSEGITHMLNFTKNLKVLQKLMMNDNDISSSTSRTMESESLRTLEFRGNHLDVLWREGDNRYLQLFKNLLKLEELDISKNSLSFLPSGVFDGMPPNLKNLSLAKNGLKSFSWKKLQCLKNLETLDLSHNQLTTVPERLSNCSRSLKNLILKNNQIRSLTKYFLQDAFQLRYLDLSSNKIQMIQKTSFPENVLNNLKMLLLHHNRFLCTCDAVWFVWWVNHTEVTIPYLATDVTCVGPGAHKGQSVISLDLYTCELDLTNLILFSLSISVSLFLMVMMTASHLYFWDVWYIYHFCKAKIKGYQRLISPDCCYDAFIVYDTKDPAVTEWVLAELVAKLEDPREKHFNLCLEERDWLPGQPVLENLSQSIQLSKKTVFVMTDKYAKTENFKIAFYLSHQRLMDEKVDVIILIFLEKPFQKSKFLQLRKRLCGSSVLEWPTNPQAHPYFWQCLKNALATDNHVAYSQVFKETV
Assay type: cell-based
In short: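 Screening mode: HEK hTLR7 cells, 20,000/well in duplicate, stimulated with R848 1 µg/mL, library compounds at 40 µM; triptolide 40 nM positive control, 0.4% DMSO negative control; SEAP read by QUANTI-Blue.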
An inhibition of 21% was found for `Nc1ncc(Cl)nc1C(=O)NNC(=O)c1cccc(C(F)(F)F)c1` in this work.
An inhibition of 17% was found for `Cc1ncc(C(=O)NNC(=O)c2ccc(Cl)cc2)s1` in this work.
An inhibition of 23% was found for `Nc1nccnc1C(=O)NNC(=O)c1ccccc1C(F)(F)F` in this work.
An inhibition of 23% was found for `Nc1nccnc1C(=O)NNC(=O)c1ccc([N+](=O)[O-])cc1Cl` in this work.
An inhibition of 19.5% was found for `Cc1nc(C(=O)NNC(=O)c2ccncc2)cs1` in this work.
An inhibition of 24% was found for `O=C(NNC(=O)c1nccs1)c1ccc(Cl)cc1` in this work.
An inhibition of 33% was found for `O=C(NNC(=O)c1csc(-c2ccncc2)n1)c1ccccn1` in this work.
An inhibition of 18.2% was found for `Nc1ncc(Br)nc1C(=O)NNC(=O)c1cccc(C(F)(F)F)c1` in this work.
An inhibition of 18% was found for `COC(=O)c1ccc(C(=O)NNC(=O)c2nccnc2N)cc1` in this work.
An inhibition of 83.1% was found for `Nc1cccnc1C(=O)NNC(=O)c1cccc(C(F)(F)F)c1` in this work.
An inhibition of 96.5% was found for `O=C(NNC(=O)c1ncccc1O)c1ccc(OC(F)(F)F)cc1` in this work.
An inhibition of 29% was found for `O=C(NNC(=O)c1cnccn1)c1cccc(C(F)(F)F)c1` in this work.
An inhibition of 22% was found for `Nc1ncccc1C(=O)NNC(=O)c1cccc(C(F)(F)F)c1` in this work.
An inhibition of 86% was found for `O=C(NNC(=O)c1csc(-c2cccnc2)n1)c1ccccn1` in this work.
An inhibition of 72% was found for `Nc1nccnc1C(=O)NNC(=O)c1ccc(OC(F)(F)F)cc1` in this work.
An inhibition of 76% was found for `O=C(NNC(=O)c1ccccn1)c1ccc(Cl)cc1` in this work.
An inhibition of 24% was found for `Cc1nc(C(=O)NNC(=O)c2cc(Cl)cc(Cl)c2)cs1` in this work.
An inhibition of 82.3% was found for `O=C(NNC(=O)c1ccccn1)c1ccc(Br)cc1` in this work.
An inhibition of 17.7% was found for `Nc1nccnc1C(=O)NNC(=O)c1ccc(O)cc1` in this work.
An inhibition of 6% was found for `Cc1nc(C(=O)NNC(=O)c2ccccc2Cl)cs1` in this work.
An inhibition of 97.4% was found for `O=C(NNC(=O)c1ncccc1O)c1ccc(C(F)(F)F)cc1` in this work.
An inhibition of 26% was found for `Cc1nc(C(=O)NNC(=O)c2cccc(OC(F)(F)F)c2)cs1` in this work.
An inhibition of 68% was found for `Nc1nccnc1C(=O)NNC(=O)c1cccc(C(F)(F)F)c1` in this work.
An inhibition of 21.1% was found for `Cc1nc(C(=O)NNC(=O)c2cccc(F)c2)cs1` in this work.
An inhibition of 24% was found for `COc1cccc(C(=O)NNC(=O)c2csc(C)n2)c1` in this work.
An inhibition of 85.4% was found for `O=C(NNC(=O)c1ccccn1)c1ccc(C(F)(F)F)cc1` in this work.
An inhibition of 16.7% was found for `Cc1ccc2c(Cl)c(C(=O)NNC(=O)c3ccc(Cl)cc3)sc2c1` in this work.
An inhibition of 28% was found for `Nc1nccnc1C(=O)NNC(=O)c1c(Cl)cccc1Cl` in this work.
An inhibition of 79.8% was found for `O=C(NNC(=O)c1ccccn1)c1ccc(OC(F)(F)F)cc1` in this work.
An inhibition of 6.4% was found for `Cc1nc(C(=O)NNC(=O)c2cccc(C#N)c2)cs1` in this work.
An inhibition of 88% was found for `O=C(NNC(=O)c1ccccn1)c1cccc(C(F)(F)F)c1` in this work.
An inhibition of 26% was found for `Nc1nccnc1C(=O)NNC(=O)c1ccc(F)cc1F` in this work.
An inhibition of 94.2% was found for `CC(C)c1nc(C(=O)NNC(=O)c2ccccn2)cs1` in this work.
An inhibition of 9% was found for `COC(=O)c1cccc(C(=O)NNC(=O)c2csc(C)n2)c1` in this work.
An inhibition of 15% was found for `N#Cc1ccc(C(=O)NNC(=O)c2nccnc2N)cc1` in this work.
An inhibition of 20.4% was found for `COc1ccc(C(=O)NNC(=O)c2nccnc2N)cc1` in this work.
An inhibition of 17% was found for `CCCCCCNC(=O)c1ccc(C(=O)NNC(=O)c2nccnc2N)cc1` in this work.
An inhibition of 96.2% was found for `O=C(NNC(=O)c1ncccc1O)c1ccc(Br)cc1` in this work.
An inhibition of 21% was found for `Cc1nc(C(=O)NNC(=O)c2cccnc2)cs1` in this work.
An inhibition of 13% was found for `O=C(NNC(=O)c1cc2ccccc2[nH]1)c1ccc(Cl)cc1` in this work.
An inhibition of 11% was found for `CC(C)c1cc(C(=O)NNC(=O)c2ccc(Cl)cc2)[nH]n1` in this work.
An inhibition of 73% was found for `Cc1nc(C(=O)NNC(=O)c2ccccn2)cs1` in this work.
An inhibition of 42% was found for `Nc1nccnc1C(=O)NNC(=O)c1ccc(Cl)cc1` in this work.
An inhibition of 98.8% was found for `O=C(NNC(=O)c1csc(-c2ccccc2)n1)c1ccccn1` in this work.
An inhibition of 21% was found for `CCCC1Nc2nccnc2C(=O)N1NC(=O)c1cccc(C(F)(F)F)c1` (configuration not stated) in this work.
An inhibition of 12% was found for `Nc1nccnc1C(=O)NNC(=O)c1cccnc1` in this work.
An inhibition of 40% was found for `Cc1nc(C(=O)NNC(=O)c2cccc(Cl)c2)cs1` in this work.
An inhibition of 18% was found for `Cc1nc(C(=O)NNC(=O)c2cccc(O)c2)cs1` in this work.
An inhibition of 19% was found for `O=C(NNC(=O)c1nccnc1Cl)c1cccc(C(F)(F)F)c1` in this work.
An inhibition of 36.2% was found for `Nc1nccnc1C(=O)NNC(=O)c1ccc(Br)cc1` in this work.
An inhibition of 31% was found for `Cc1nc(C(=O)NNC(=O)c2cccc(C(F)(F)F)c2)cs1` in this work.
An inhibition of 51% was found for `Cc1nc(C(=O)NNC(=O)c2ccc(Cl)cc2)cs1` in this work.
An inhibition of 30.6% was found for `Cc1nc(C(=O)NNC(=O)c2cccc(Br)c2)cs1` in this work.
An inhibition of 79% was found for `Nc1nccnc1C(=O)NNC(=O)c1ccc(C(F)(F)F)cc1` in this work.
An inhibition of 96% was found for `O=C(NNC(=O)c1ncccc1O)c1cccc(C(F)(F)F)c1` in this work.
An inhibition of 81% was found for `O=C(NNC(=O)c1ncccc1O)c1ccc(Cl)cc1` in this work.

What follows are compounds tested against T1, Toll-like receptor 7 (Homo sapiens) (assay: Inhibition of human TLR7 expressed in HEK293 cells assessed as decrease in R848-induced NF-kappaB activation-mediated SEAP production at 5 uM after 24 hrs by Quanti-blue-based assay relative to control).
Assay type: cell-based
An inhibition of 93.1% was found for `CN(C)c1ccc(-c2nc(C(=O)NNC(=O)c3ccccn3)cs2)cc1` in this work.
An inhibition of 79% was found for `O=C(NNC(=O)c1csc(-c2cccc(F)c2)n1)c1ccccn1` in this work.
An inhibition of 99.1% was found for `O=C(NNC(=O)c1csc(-c2cc(Cl)cc(Cl)c2)n1)c1ccccn1` in this work.
An inhibition of 99.9% was found for `O=C(NNC(=O)c1csc(-c2cccc(Cl)c2Cl)n1)c1ccccn1` in this work.
An inhibition of 96.1% was found for `O=C(NNC(=O)c1csc(-c2ccc(C(F)(F)F)cc2)n1)c1ccccn1` in this work.
An inhibition of 91% was found for `O=C(NNC(=O)c1csc(-c2ccc(Cl)cc2)n1)c1ccccn1` in this work.
An inhibition of 91.9% was found for `CCc1ccc(-c2nc(C(=O)NNC(=O)c3ccccn3)cs2)cc1` in this work.
An inhibition of 80.3% was found for `COc1ccc(-c2nc(C(=O)NNC(=O)c3ccccn3)cs2)cc1` in this work.
An inhibition of 93.7% was found for `O=C(NNC(=O)c1csc(-c2cccc(Cl)c2)n1)c1ccccn1` in this work.
An inhibition of 65% was found for `O=C(NNC(=O)c1csc(-c2ccc(F)cc2)n1)c1ccccn1` in this work.
An inhibition of 96.7% was found for `O=C(NNC(=O)c1csc(-c2cccc(C(F)(F)F)c2)n1)c1ccccn1` in this work.
An inhibition of 88.2% was found for `Cc1ccc(-c2nc(C(=O)NNC(=O)c3ccccn3)cs2)cc1` in this work.
An inhibition of 97.6% was found for `O=C(NNC(=O)c1csc(-c2cccc(Br)c2)n1)c1ccccn1` in this work.
An inhibition of 66% was found for `COc1ccc(-c2nc(C(=O)NNC(=O)c3ccccn3)cs2)cc1OC` in this work.

These compounds were tested against T1, Toll-like receptor 7 (Homo sapiens) (assay: Inhibition of human TLR7 expressed in HEK293 cells assessed as decrease in R848-induced NF-kappaB activation-mediated SEAP production at 30 uM after 24 hrs by Quanti-blue-based assay relative to control).
Assay type: cell-based
In the case of `Nc1nccnc1C(=O)NNC(=O)c1cccc(C(F)(F)F)c1`, the inhibition is reported as “Active”.
For `Cc1nc(C(=O)NNC(=O)c2ccc(Cl)cc2)cs1`, the inhibition was “Active”.

Reference: ChEMBL document CHEMBL4190396, “Discovery of Novel Small-Molecule Inhibitors of NF-κB Signaling with Antiinflammatory and Anticancer Properties” (J Med Chem, 2018)
